Calls of active or inactive are those of the source. No cut-off for these calls is given here.
How the values were obtained:
Ramos = experiment: Cytotoxicity against human Ramos cells after 72 hrs by MTT assay
[1] = Cytotoxicity against human HCC827 cells after 72 hrs by MTT assay; settings: HCC827, 72 h
A549 = experiment: Cytotoxicity against human A549 cells after 72 hrs by MTT assay; settings: A549, 72 h
[2] = Cytotoxicity against human H820 cells after 72 hrs by MTT assay; settings: NCI-H820, 72 h
NCI-H292 = experiment: Cytotoxicity against human NCI-H292 cells after 72 hrs by MTT assay; settings: NCI-H292, 72 h
BT-474 = experiment: Cytotoxicity against human BT474 cells after 72 hrs by MTT assay; settings: BT-474, 72 h
MCF7 = experiment: Cytotoxicity against human MCF7 cells after 72 hrs by MTT assay; settings: MCF7, 72 h
SW480 = experiment: Cytotoxicity against human SW480 cells after 72 hrs by MTT assay; settings: SW480, 72 h
PC-3 = experiment: Cytotoxicity against human PC3 cells after 72 hrs by MTT assay; settings: PC-3, 72 h
SH-SY5Y = experiment: Cytotoxicity against human SH-SY5Y cells after 72 hrs by MTT assay
MV4-11 [3] = experiment: Antitumor activity against human MV4-11 cells xenografted in NOD-SCID mouse assessed as tumor regression at 20 mg/kg, ip administered qd for 21 days measured after 2 to 3 days of last dose by hematoxylin staining; format: functional, organism-based; set-up: dose 20 mg/kg
How it was run: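 NOD-SCID mice bearing MV4-11 tumours received 20 mg/kg/d ip and were sacrificed at set times after dosing. Tumours were formalin-fixed and paraffin-embedded, and 4−8 μm sections were cut. Proliferation by Ki67 immunostaining, apoptosis by TUNEL staining, tissue by hematoxylin staining; light-microscope imaging.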

Mus musculus [4] = experiment: Toxicity in NOD-SCID mouse bearing human MV4-11 cells assessed as signs of toxicity at 20 to 100 mg/kg, ip administered qd for 21 days; format: organism-based; set-up: dose 20-100 mg/kg, route intraperitoneal; settings: in vivo, 504 h
How it was run: (§1)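 Female NOD-SCID mice (6−7 weeks old) received s.c. hind-flank injections of MV4-11 cells (100 μL of a 1 × 10⁸/mL suspension in serum-free medium). At 300−500 mm³, the mice were randomized into 4 groups of 6. They were dosed ip once daily for 21 days with 20, 40 or 100 mg/kg/d or vehicle (25% PEG400 plus 5% DMSO, 5 mL/kg). Body weight and signs of toxicity were followed throughout.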

MV4-11 [5] = experiment: Downregulation of STAT5 protein expression in human MV4-11 cells at 10 to 300 nM after 5 hrs by Western blot analysis; format: functional, cell-based
MV4-11 [6] = experiment: Downregulation of Erk1/2 protein expression in human MV4-11 cells at 10 to 300 nM after 5 hrs by Western blot analysis; format: functional, cell-based
MV4-11 [7] = experiment: Antitumor activity against human MV4-11 cells xenografted in NOD-SCID mouse assessed as tumor growth regression at 100 mg/kg, ip once daily for 21 days measured every 3 days; format: functional, organism-based; set-up: dose 100 mg/kg
How it was run: (§2)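 Female NOD-SCID mice, 6−7 weeks old, received 100 μL of MV4-11 cells (1 × 10⁸/mL in serum-free medium) s.c. in the hind flank. At 300−500 mm³ tumours, mice were randomized (6 per group). Drug was dissolved in 25% (v/v) PEG400 plus 5% DMSO and given ip once daily at 5 mL/kg. Calipers every 3 days; volume = a × b²/2.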

MV4-11 [8] = experiment: Antitumor activity against human MV4-11 cells xenografted in NOD-SCID mouse assessed as tumor growth inhibition at 20 mg/kg, ip once daily for 21 days measured every 3 days; format: functional; settings: MV4-11, ip, route intraperitoneal, read-out: GI; how it was run: as §2
MV4-11 [9] = experiment: Antitumor activity against human MV4-11 cells xenografted in NOD-SCID mouse assessed as tumor growth inhibition at 40 mg/kg, ip once daily for 21 days measured every 3 days; format: functional; settings: MV4-11, ip, route intraperitoneal, read-out: GI; how it was run: as §2
Mus musculus [10] = experiment: Toxicity in NOD-SCID mouse bearing human MV4-11 cells assessed as change in body weight at 20 to 100 mg/kg, ip administered qd for 21 days; format: organism-based; set-up: dose 20-100 mg/kg, route intraperitoneal; settings: in vivo, 504 h; how it was run: as §1
HCT-116 = experiment: Cytotoxicity against FLT3-independent human HCT116 cells after 72 hrs by MTT assay; format: functional, cell-based; settings: HCT-116, 72 h
How it was run: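 Adherent lines at 2−5 × 10³ cells/well were allowed to settle 24 h, then the medium was replaced with serial inhibitor dilutions for 72 h. MTT was added for 2−4 h, followed by dissolution in 100% DMSO. OD read at 570 nm. Viability relative to 0.1% DMSO controls; triplicate. Grown in RPMI 1640 or DMEM with 10% FBS, 5% CO₂, 37 °C.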

[11] = molecular target: Macrophage colony-stimulating factor 1 receptor (Homo sapiens, UniProt P07333); experiment: Inhibition of human FMS
[12] = molecular target: Platelet-derived growth factor receptor alpha (Homo sapiens, UniProt P16234); experiment: Inhibition of human PDGFRalpha
[13] = molecular target: Vascular endothelial growth factor receptor 3 (Homo sapiens, UniProt P35916); experiment: Inhibition of human FLT4
[14] = molecular target: Insulin-like growth factor 1 receptor (Homo sapiens, UniProt P08069); experiment: Inhibition of human IGF-1R
[15] = molecular target: Serine/threonine-protein kinase pim-1 (Homo sapiens, UniProt P11309); experiment: Inhibition of human Pim1
[16] = molecular target: Serine/threonine-protein kinase PLK1 (Homo sapiens, UniProt P53350); experiment: Inhibition of human PLK1
[17] = molecular target: Tyrosine-protein kinase SYK (Homo sapiens, UniProt P43405); experiment: Inhibition of human Syk
[18] = molecular target: Tyrosine-protein kinase JAK3 (Homo sapiens, UniProt P52333); experiment: Inhibition of human JAK3
[19] = molecular target: Tyrosine-protein kinase Lck (Homo sapiens, UniProt P06239); experiment: Inhibition of human Lck
Jurkat = experiment: Cytotoxicity against human Jurkat cells after 72 hrs by MTT assay

Insulin-like growth factor 1 receptor, sequence (P08069 31-736 limits assumed): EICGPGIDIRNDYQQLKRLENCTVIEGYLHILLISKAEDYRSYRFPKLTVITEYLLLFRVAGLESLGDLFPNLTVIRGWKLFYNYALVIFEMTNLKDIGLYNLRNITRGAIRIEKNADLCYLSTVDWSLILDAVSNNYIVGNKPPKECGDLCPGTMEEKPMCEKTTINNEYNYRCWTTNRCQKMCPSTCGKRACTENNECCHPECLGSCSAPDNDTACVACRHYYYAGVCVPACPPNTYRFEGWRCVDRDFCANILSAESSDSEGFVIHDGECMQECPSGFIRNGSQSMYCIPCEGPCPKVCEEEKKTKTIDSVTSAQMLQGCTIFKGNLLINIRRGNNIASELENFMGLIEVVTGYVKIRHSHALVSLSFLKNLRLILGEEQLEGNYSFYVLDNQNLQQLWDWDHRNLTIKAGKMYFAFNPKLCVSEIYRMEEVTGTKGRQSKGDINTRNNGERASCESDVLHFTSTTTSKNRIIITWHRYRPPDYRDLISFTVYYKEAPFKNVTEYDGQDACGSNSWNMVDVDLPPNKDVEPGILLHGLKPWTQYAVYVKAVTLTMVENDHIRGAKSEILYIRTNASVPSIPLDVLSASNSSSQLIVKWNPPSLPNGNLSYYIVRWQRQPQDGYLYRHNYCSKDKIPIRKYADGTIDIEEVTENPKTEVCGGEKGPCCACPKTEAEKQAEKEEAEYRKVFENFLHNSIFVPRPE
Insulin-like growth factor 1 receptor, sequence (P08069 741-1367 limits assumed): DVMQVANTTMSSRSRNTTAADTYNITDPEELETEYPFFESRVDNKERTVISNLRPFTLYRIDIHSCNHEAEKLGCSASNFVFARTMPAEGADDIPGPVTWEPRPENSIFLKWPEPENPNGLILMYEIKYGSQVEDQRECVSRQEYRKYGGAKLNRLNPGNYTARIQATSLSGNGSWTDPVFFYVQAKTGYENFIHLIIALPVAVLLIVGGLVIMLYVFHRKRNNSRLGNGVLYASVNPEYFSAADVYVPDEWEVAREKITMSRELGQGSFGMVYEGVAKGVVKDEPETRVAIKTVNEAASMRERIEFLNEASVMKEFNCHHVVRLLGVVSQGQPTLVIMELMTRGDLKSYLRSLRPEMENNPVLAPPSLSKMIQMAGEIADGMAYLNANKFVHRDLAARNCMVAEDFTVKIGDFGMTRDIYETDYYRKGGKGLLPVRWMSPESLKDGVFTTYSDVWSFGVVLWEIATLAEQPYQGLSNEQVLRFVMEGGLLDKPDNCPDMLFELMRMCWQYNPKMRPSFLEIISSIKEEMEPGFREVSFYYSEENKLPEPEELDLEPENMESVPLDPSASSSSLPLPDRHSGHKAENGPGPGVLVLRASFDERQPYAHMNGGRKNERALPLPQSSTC
Serine/threonine-protein kinase pim-1, sequence (P11309 whole entry): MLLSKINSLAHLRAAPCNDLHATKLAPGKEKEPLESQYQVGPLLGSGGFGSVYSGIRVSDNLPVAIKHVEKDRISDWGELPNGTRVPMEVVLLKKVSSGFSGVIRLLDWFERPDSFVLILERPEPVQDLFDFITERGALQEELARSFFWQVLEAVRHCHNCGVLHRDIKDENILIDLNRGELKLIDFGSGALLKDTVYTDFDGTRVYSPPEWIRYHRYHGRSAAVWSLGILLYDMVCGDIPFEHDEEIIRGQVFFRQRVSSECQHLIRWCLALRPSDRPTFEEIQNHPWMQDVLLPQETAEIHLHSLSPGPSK
Platelet-derived growth factor receptor alpha, sequence (P16234 whole entry): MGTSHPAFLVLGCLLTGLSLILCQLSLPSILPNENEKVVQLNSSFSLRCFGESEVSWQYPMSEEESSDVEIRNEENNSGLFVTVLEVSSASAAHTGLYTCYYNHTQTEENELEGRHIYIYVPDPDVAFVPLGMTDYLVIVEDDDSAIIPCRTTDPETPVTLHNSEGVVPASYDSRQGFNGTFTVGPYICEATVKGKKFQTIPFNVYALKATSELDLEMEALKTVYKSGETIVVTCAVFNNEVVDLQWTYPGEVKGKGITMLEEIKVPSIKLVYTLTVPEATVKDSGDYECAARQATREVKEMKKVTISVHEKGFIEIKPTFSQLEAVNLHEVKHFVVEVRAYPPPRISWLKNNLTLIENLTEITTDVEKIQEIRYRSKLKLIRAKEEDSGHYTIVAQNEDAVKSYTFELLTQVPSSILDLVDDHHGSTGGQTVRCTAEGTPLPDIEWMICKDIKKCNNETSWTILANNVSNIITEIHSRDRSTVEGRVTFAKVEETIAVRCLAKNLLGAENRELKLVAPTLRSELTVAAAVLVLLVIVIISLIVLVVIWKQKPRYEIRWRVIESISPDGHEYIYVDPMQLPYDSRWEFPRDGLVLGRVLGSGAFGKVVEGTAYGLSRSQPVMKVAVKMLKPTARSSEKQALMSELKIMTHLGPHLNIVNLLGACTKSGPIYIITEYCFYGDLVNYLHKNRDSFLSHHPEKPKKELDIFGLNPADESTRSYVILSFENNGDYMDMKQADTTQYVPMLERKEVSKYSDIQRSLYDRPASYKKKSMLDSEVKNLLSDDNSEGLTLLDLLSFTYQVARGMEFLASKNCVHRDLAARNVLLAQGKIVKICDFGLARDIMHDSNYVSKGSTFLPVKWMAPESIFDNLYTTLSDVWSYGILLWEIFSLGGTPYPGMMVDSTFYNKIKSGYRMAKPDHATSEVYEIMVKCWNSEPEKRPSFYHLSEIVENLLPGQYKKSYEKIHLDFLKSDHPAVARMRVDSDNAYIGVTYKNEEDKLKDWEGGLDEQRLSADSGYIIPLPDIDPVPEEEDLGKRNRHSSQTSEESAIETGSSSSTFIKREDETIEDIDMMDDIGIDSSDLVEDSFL
Vascular endothelial growth factor receptor 3, sequence (P35916 whole entry): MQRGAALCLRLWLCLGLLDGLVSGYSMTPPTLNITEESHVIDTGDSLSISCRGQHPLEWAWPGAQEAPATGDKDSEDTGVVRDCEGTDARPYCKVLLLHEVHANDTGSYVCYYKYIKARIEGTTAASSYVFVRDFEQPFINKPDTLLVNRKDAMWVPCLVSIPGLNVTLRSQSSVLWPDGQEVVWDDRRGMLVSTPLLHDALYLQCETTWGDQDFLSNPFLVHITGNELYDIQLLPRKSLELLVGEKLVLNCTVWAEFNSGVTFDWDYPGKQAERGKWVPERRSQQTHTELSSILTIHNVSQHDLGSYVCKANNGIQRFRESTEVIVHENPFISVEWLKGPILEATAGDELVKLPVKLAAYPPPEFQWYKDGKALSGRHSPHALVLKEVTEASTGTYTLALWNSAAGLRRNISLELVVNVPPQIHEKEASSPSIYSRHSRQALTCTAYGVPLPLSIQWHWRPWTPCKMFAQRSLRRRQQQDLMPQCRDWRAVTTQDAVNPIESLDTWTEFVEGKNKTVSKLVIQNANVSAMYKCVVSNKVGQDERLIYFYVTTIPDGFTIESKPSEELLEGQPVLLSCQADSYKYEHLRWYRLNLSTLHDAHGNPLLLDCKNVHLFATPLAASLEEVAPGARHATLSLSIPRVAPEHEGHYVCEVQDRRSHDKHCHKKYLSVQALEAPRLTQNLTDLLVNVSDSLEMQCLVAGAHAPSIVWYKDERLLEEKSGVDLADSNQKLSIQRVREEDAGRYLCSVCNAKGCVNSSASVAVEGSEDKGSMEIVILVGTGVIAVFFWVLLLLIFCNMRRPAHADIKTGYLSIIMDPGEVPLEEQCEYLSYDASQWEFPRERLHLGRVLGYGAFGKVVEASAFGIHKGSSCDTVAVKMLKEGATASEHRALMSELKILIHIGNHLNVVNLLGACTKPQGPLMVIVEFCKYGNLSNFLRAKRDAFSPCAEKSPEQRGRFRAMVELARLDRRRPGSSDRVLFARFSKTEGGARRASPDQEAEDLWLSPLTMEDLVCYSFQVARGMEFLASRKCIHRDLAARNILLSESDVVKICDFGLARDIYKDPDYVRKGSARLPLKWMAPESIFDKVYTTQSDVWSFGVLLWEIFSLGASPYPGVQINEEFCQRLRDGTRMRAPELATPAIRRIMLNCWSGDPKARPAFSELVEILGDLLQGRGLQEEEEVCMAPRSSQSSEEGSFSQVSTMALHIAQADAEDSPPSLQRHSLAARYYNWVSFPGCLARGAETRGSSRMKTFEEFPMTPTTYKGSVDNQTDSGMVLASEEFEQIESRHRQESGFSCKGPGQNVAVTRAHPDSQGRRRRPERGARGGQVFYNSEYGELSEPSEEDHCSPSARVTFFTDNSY
Macrophage colony-stimulating factor 1 receptor, sequence (P07333 whole entry): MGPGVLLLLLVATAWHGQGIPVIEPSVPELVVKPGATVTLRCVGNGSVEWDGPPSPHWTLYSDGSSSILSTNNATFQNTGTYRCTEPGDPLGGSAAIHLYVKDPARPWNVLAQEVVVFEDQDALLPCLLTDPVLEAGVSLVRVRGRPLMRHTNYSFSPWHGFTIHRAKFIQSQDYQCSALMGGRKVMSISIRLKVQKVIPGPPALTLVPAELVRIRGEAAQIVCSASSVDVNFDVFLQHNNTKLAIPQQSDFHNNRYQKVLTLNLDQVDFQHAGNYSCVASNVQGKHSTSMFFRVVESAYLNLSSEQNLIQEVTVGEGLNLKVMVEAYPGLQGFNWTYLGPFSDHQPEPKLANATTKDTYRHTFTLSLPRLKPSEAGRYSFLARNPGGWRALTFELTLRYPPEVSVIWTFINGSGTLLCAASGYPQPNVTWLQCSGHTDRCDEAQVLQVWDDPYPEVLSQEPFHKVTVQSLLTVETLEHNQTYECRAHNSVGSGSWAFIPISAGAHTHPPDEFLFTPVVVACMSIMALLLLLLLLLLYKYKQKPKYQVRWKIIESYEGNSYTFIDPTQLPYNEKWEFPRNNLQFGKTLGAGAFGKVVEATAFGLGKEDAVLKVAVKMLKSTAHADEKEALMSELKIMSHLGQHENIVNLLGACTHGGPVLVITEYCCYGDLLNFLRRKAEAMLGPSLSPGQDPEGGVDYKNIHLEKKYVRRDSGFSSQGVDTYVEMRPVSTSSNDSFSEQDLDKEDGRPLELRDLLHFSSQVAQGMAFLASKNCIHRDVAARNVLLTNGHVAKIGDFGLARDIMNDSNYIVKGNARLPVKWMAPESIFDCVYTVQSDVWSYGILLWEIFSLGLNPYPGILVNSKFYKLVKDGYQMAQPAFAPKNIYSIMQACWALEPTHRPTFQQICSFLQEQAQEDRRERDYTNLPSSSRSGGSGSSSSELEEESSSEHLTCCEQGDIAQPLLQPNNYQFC

IC50 [11]: 2800 nM
IC50 [12]: > 10 µM
IC50 [13]: 3.7 µM
IC50 [14]: > 10 µM
IC50 [15]: > 10 µM
IC50 [16]: > 10 µM
IC50 [17]: > 10 µM
IC50 [18]: > 10 µM
IC50 [19]: > 10 µM
SMILES: Cc1ccc(NC(=O)Nc2nnc(Sc3ncnc4cc(OCCCN5CCOCC5)ccc34)s2)cc1
IC50 (Ramos): 6.25 µM
IC50 [1]: 12.5 µM
IC50 (A549): > 20 µM
IC50 [2]: > 20 µM
IC50 (NCI-H292): 6.94 µM
IC50 (BT-474): > 20 µM
IC50 (MCF7): > 20 µM
IC50 (SW480): 11.2 µM
IC50 (PC-3): 15.7 µM
IC50 (SH-SY5Y): > 20 µM
Activity (MV4-11 [3]): Active
Activity (Mus musculus [4]): Non-toxic
Activity (MV4-11 [5]): inactive
Activity (MV4-11 [6]): inactive
Activity (MV4-11 [7]): Active
inhibition in vivo at 20 mg/kg (MV4-11 [8]): 66%
inhibition in vivo at 40 mg/kg (MV4-11 [9]): 84%
Activity (Mus musculus [10]): Non-toxic
IC50 (HCT-116): > 10 µM
IC50 (Jurkat): 3.05 µM

Reference: ChEMBL document CHEMBL2046280, “Discovery of the novel potent and selective FLT3 inhibitor 1-{5-[7-(3- morpholinopropoxy)quinazolin-4-ylthio]-[1,3,4]thiadiazol-2-yl}-3-p-tolylurea and its anti-acute myeloid leukemia (AML) activities in vitro and in vivo” (J Med Chem, 2012)
